Experimental data reported in ChEMBL document CHEMBL3400032 (Bioorg Med Chem, 2015).
Active and inactive are the calls of the source. The rule behind the calls is not given here.

Key:
[1] = Drug metabolism in human liver S9 fraction assessed as compound remaining at 1 uM after 30 mins by HPLC/MS/MS analysis relative to control; format: ADME, subcellular; conditions: read-out: Stability
Procedure, shortened: (§1)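 Test compound at 1 µM final, incubated 30 min at 37 °C in serum, or in S9 mix (50 mM potassium phosphate pH 7.4, 3 mM NADPH, 1 mg protein/mL pooled male SD rat or human liver S9). Preincubated 5 min at 37 °C, compound added in acetonitrile–water (1:1), stopped with ice-cold acetonitrile, centrifuged, filtered, parent and carboxylate hydrolysate quantified by HPLC-MS/MS.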

[2] = Solubility of the compound at pH 5.5; format: physicochemical; conditions: buffer
[3] = Solubility of the compound at pH 7.4; format: physicochemical; conditions: buffer
Rattus norvegicus [4] = experiment: In vivo inhibition of DPP4 in Sprague-Dawley rat at 3 mg/kg, po after 10 hrs; format: functional
Procedure, shortened: (§2)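 Male SD rats, 11 weeks, fasted 24 h before predose sampling and throughout; single oral gavage 3 mg/kg. Blood taken −0.5, 1, 2, 4, 6, 10, 24 h. Plasma DPP-4 activity: Gly-Pro-MCA substrate, HEPES/NaCl/MgCl2 buffer pH 7.8, stopped with 5% acetic acid after 20 min, AMC fluorescence 360/460 nm against AMC standard curve; duplicates, background-subtracted, mU/mL plasma.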

Serum [5] = experiment: Drug metabolism in human serum assessed as 2-(3-aminopiperidin-1-yl)-3-(2-chlorobenzyl)-5-methyl-4-oxo-4,5-dihydro-3H-imidazo[4,5-c]quinoline-8-carboxylic acid formation at 1 uM after 30 mins by HPLC/MS/MS analysis relative to control; format: ADME, cell-free; conditions: 0.5 h; procedure, shortened: as §1
[6] = Drug metabolism in Sprague-Dawley rat liver S9 fraction assessed as compound remaining at 1 uM after 30 mins by HPLC/MS/MS analysis relative to control; format: ADME, subcellular; conditions: read-out: Stability; procedure, shortened: as §1
[7] = Permeability of the compound at pH 7.4 by PAMPA; format: ADME; conditions: read-out: permeability
Rattus norvegicus [8] = experiment: Reduction of blood glucose level in po dosed Zucker fatty rat model by OGTT analysis; format: functional, organism-based
[9] = Drug metabolism in rat serum assessed as compound remaining at 1 uM after 30 mins by HPLC/MS/MS analysis relative to control; format: ADME, cell-free; conditions: read-out: Stability; procedure, shortened: as §1
[10] = Permeability of the compound at pH 5 by PAMPA; format: ADME; conditions: read-out: permeability
[11] = Drug metabolism in human serum assessed as compound remaining at 1 uM after 30 mins by HPLC/MS/MS analysis relative to control; format: ADME, cell-free; conditions: read-out: Stability; procedure, shortened: as §1
Rattus norvegicus [12] = experiment: In vivo inhibition of DPP4 in Sprague-Dawley rat at 3 mg/kg, po after 1 hr; format: functional; procedure, shortened: as §2
Rattus norvegicus [13] = experiment: Reduction of blood glucose level in Zucker fatty rat model at 1 mg/kg, po by OGTT analysis; format: functional, organism-based; set-up: dose 1 mg/kg
Rattus norvegicus [14] = experiment: Oral bioavailability in rat assessed as 2-(3-aminopiperidin-1-yl)-3-(2-chlorobenzyl)-5-methyl-4-oxo-4,5-dihydro-3H-imidazo[4,5-c]quinoline-8-carboxylic acid level at 20 mg/kg; format: ADME, organism-based; conditions: in vivo
Rattus norvegicus [15] = experiment: AUC in rat assessed as 2-(3-aminopiperidin-1-yl)-3-(2-chlorobenzyl)-5-methyl-4-oxo-4,5-dihydro-3H-imidazo[4,5-c]quinoline-8-carboxylic acid level at 20 mg/kg, po; format: ADME, organism-based, Plasma; set-up: dose 20 mg/kg, route oral; conditions: in vivo
Serum [16] = experiment: Drug metabolism in rat serum assessed as 2-(3-aminopiperidin-1-yl)-3-(2-chlorobenzyl)-5-methyl-4-oxo-4,5-dihydro-3H-imidazo[4,5-c]quinoline-8-carboxylic acid formation at 1 uM after 30 mins by HPLC/MS/MS analysis relative to control; format: ADME, cell-free; conditions: 0.5 h; procedure, shortened: as §1
Rattus norvegicus [17] = experiment: Cmax in rat assessed as 2-(3-aminopiperidin-1-yl)-3-(2-chlorobenzyl)-5-methyl-4-oxo-4,5-dihydro-3H-imidazo[4,5-c]quinoline-8-carboxylic acid level at 20 mg/kg, po; format: ADME, organism-based; set-up: dose 20 mg/kg, route oral; conditions: in vivo
[18] = Drug metabolism in Sprague-Dawley rat liver S9 fraction assessed as 2-(3-aminopiperidin-1-yl)-3-(2-chlorobenzyl)-5-methyl-4-oxo-4,5-dihydro-3H-imidazo[4,5-c]quinoline-8-carboxylic acid formation at 1 uM after 30 mins by HPLC/MS/MS analysis relative to control; format: ADME, subcellular; conditions: s9, 0.5 h; procedure, shortened: as §1
Rattus norvegicus [19] = experiment: Tmax in rat assessed as 2-(3-aminopiperidin-1-yl)-3-(2-chlorobenzyl)-5-methyl-4-oxo-4,5-dihydro-3H-imidazo[4,5-c]quinoline-8-carboxylic acid level at 20 mg/kg, po; format: ADME, organism-based; set-up: dose 20 mg/kg, route oral; conditions: in vivo
Plasma = experiment: Plasma concentration in rat at 20 mg/kg, po; format: ADME, organism-based; set-up: dose 20 mg/kg, route oral; conditions: in vivo
Procedure, shortened: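 Rats dosed orally with prodrug; plasma levels of prodrug and carboxylate active metabolite measured over time, limit of quantification 1.0 ng/mL.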

[20] = Solubility of the compound at pH 2.5; format: physicochemical; conditions: buffer
[21] = Drug metabolism in human liver S9 fraction assessed as 2-(3-aminopiperidin-1-yl)-3-(2-chlorobenzyl)-5-methyl-4-oxo-4,5-dihydro-3H-imidazo[4,5-c]quinoline-8-carboxylic acid formation at 1 uM after 30 mins by HPLC/MS/MS analysis relative to control; format: ADME, subcellular; conditions: s9, 0.5 h; procedure, shortened: as §1
Rattus norvegicus [22] = experiment: AUC in rat assessed as 2-(3-aminopiperidin-1-yl)-3-(2-chloro-5-fluorobenzyl)-5-methyl-4-oxo-4,5-dihydro-3H-imidazo[4,5-c]quinoline-7-carboxylic acid level at 10 mg/kg, po; format: ADME, organism-based, Plasma; set-up: dose 10 mg/kg, route oral; conditions: in vivo
Rattus norvegicus [23] = experiment: Oral bioavailability in rat assessed as 2-(3-aminopiperidin-1-yl)-3-(2-chloro-5-fluorobenzyl)-5-methyl-4-oxo-4,5-dihydro-3H-imidazo[4,5-c]quinoline-7-carboxylic acid level at 10 mg/kg; format: ADME, organism-based; conditions: in vivo

Structure (SMILES)	remaining at 0.5 h, 1 µM [1]	solubility [2]	solubility [3]	remaining at 0.5 h, 1 µM [6]	Papp [7]	remaining at 0.5 h, 1 µM [9]	Papp [10]	remaining at 0.5 h, 1 µM [11]	solubility [20]	also measured
Cc1oc(=O)oc1COC(=O)c1ccc2c(c1)c1nc(N3CCC[C@@H](N)C3)n(Cc3ccccc3Cl)c1c(=O)n2C.Cl	7.8%	3 µg/mL	< 1 µg/mL	< 0.5%	12.1 ×10⁻⁶ cm/s	< 0.5%	10.3 ×10⁻⁶ cm/s	< 0.5%	210 µg/mL	inhibition in vivo at 3 mg/kg (Rattus norvegicus [4]): 64%; Drug metabolism (Serum [5]): metabolite_detected; Activity (Rattus norvegicus [8]): Dose-dependent effect; inhibition in vivo at 3 mg/kg (Rattus norvegicus [12]): 87%; Activity (Rattus norvegicus [13]): Active; F (Rattus norvegicus [14]): 35%; AUC (Rattus norvegicus [15]): 728 ng·h/mL; Drug metabolism (Serum [16]): metabolite_detected; Cmax (Rattus norvegicus [17]): 94.1 ng/mL; Drug metabolism [18]: metabolite_detected; Tmax (Rattus norvegicus [19]): 2 h; Cp (Plasma): < 1 ng/mL; Drug metabolism [21]: metabolite_detected
Cc1oc(=O)oc1COC(=O)c1ccc2c3nc(N4CCC[C@@H](N)C4)n(Cc4cc(F)ccc4Cl)c3c(=O)n(C)c2c1.Cl	13%	1 µg/mL	< 1 µg/mL	3.6%	15.9 ×10⁻⁶ cm/s	< 0.5%	15.8 ×10⁻⁶ cm/s	< 0.5%	47 µg/mL	AUC (Rattus norvegicus [22]): 43.9 ng·h/mL; F (Rattus norvegicus [23]): 4.8%
